Source: ChEMBL document CHEMBL5107944, “Rational design of selective inhibitors of PARP4” (RSC Med Chem, 2021)
Each block holds one compound with its values, some of them ahead of it.

Columns and labels:
[1] = biological target: Protein mono-ADP-ribosyltransferase PARP4 (Homo sapiens, UniProt Q9UKK3); experiment: Inhibition of N-terminal His-tagged recombinant human PARP4 brct-catalytic domain (369 to 573 residues) expressed in Escherichia coli BL21 (DE3) preincubated with 6-a-NAD+ for 5 to 10 mins followed by enzyme addition and measured after 60 mins using NAD+ as substrate byHRP based chemiluminescence assay
Summary of the method: (§1)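 Plate-based PASTA assay. His6-SRPK2 is captured on nickel-coated wells as the ADP-ribosylation substrate in HEPES pH 7.5 buffer with NaCl, MgCl2 and TCEP. Recombinant PARP is added at 4–400 nM (2×). Inhibitor (0–200 μM) is premixed with 200 μM 6-a-NAD+ (2×) and reacted 60 min at 30 °C. Incorporated label is click-conjugated to biotin-azide and detected with streptavidin-HRP by chemifluorescence (ex 570/em 600). IC50 is the mean of ≥3 independent assays.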

[2] = biological target: Poly [ADP-ribose] polymerase 1 (Homo sapiens, UniProt P09874); experiment: Inhibition of N-terminal His-tagged full length human PARP1 expressed in Escherichia coli BL21 (DE3) preincubated with 6-a-NAD+ for 5 to 10 mins followed by enzyme addition and measured after 60 mins using NAD+ as substrate byHRP based chemiluminescence assay; summary of the method: as §1
[3] = biological target: T1, Protein mono-ADP-ribosyltransferase PARP15 (Homo sapiens, UniProt Q460N3); experiment: Inhibition of N-terminal His-tagged human PARP15 catalytic domain expressed in Escherichia coli BL21 (DE3) preincubated with 6-a-NAD+ for 5 to 10 mins followed by enzyme addition and measured after 60 mins using NAD+ as substrate byHRP based chemiluminescence assay; summary of the method: as §1
T1 sequence (Q460N3 whole entry): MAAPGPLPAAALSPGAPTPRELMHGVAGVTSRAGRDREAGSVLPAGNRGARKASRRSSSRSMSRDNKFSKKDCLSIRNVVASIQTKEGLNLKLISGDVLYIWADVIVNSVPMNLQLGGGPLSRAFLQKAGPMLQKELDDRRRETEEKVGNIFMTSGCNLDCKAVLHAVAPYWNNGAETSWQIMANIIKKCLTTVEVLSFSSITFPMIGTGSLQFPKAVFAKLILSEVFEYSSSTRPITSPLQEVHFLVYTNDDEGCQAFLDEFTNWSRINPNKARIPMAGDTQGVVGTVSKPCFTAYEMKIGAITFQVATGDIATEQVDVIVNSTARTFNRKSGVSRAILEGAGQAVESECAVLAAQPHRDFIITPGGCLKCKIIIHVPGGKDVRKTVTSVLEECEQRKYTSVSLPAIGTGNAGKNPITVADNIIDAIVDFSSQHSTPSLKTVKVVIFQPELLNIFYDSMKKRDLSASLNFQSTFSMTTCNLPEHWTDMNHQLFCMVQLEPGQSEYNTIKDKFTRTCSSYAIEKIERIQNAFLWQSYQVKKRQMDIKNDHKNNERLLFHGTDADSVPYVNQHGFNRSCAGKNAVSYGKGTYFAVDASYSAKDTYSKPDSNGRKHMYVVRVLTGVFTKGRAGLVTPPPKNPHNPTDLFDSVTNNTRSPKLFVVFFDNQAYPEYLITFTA

[4] = biological target: Poly [ADP-ribose] polymerase 2 (Homo sapiens, UniProt Q9UGN5); experiment: Inhibition of N-terminal His-tagged full length human PARP2 expressed in Escherichia coli BL21 (DE3) preincubated with 6-a-NAD+ for 5 to 10 mins followed by enzyme addition and measured after 60 mins using NAD+ as substrate byHRP based chemiluminescence assay; summary of the method: as §1
[5] = biological target: T2, Protein mono-ADP-ribosyltransferase PARP11 (Homo sapiens, UniProt Q9NR21); experiment: Inhibition of N-terminal His-tagged full length human PARP11 expressed in Escherichia coli BL21 (DE3) preincubated with 6-a-NAD+ for 5 to 10 mins followed by enzyme addition and measured after 60 mins using NAD+ as substrate byHRP based chemiluminescence assay; summary of the method: as §1
T2 sequence (Q9NR21 whole entry): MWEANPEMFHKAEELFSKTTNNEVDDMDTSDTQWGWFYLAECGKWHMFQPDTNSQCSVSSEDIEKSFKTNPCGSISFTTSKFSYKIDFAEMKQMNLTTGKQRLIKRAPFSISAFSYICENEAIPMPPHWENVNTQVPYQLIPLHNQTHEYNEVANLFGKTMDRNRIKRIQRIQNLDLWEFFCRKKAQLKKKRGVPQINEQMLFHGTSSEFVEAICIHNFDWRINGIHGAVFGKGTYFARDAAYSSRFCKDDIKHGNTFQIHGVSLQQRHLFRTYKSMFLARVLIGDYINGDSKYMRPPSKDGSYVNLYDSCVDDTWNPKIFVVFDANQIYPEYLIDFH

Protein mono-ADP-ribosyltransferase PARP4, sequence (Q9UKK3 whole entry, the tested form may be a part): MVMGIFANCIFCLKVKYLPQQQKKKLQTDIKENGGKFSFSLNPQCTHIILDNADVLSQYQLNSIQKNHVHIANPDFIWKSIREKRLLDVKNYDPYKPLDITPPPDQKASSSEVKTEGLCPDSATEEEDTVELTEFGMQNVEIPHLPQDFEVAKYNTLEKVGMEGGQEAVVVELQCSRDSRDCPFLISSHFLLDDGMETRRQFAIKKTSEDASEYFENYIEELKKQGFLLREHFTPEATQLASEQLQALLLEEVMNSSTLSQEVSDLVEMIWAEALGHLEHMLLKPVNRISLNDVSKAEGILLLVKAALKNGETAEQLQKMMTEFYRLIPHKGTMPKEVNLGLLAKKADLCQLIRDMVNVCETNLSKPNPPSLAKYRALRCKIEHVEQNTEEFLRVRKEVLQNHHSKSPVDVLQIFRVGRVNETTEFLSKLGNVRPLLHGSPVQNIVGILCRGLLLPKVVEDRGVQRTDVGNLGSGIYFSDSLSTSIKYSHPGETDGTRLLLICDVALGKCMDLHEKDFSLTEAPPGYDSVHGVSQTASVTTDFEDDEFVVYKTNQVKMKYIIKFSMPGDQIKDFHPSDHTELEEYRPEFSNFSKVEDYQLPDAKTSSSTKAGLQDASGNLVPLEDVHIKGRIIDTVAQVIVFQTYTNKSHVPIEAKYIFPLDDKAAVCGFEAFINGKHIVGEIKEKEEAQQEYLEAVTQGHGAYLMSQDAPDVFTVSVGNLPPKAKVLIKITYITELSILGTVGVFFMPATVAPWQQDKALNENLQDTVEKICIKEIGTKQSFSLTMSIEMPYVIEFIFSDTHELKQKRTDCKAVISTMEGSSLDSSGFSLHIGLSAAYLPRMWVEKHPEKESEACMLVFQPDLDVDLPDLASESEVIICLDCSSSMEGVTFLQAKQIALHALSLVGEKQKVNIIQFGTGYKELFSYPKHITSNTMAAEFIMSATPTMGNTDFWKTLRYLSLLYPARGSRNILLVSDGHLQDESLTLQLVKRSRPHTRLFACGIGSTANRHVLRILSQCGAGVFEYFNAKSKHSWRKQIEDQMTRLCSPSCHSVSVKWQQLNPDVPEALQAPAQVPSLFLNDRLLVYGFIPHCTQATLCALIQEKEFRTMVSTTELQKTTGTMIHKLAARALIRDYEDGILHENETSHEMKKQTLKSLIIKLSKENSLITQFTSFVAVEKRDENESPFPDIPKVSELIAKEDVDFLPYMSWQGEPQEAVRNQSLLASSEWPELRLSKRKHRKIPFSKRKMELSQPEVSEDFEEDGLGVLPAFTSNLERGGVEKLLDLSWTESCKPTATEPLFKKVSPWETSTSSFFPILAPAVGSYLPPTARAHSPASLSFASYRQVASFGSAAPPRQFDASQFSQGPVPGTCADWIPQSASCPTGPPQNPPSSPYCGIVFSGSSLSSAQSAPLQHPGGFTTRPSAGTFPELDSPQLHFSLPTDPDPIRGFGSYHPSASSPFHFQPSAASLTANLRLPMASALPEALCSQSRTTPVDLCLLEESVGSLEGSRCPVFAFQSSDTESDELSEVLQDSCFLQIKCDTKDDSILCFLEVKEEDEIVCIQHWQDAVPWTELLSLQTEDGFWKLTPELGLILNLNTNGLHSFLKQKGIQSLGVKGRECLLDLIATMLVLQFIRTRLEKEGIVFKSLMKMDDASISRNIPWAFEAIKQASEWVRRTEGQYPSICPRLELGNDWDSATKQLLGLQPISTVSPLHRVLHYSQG
Poly [ADP-ribose] polymerase 1, sequence (P09874 whole entry, the tested form may be a part): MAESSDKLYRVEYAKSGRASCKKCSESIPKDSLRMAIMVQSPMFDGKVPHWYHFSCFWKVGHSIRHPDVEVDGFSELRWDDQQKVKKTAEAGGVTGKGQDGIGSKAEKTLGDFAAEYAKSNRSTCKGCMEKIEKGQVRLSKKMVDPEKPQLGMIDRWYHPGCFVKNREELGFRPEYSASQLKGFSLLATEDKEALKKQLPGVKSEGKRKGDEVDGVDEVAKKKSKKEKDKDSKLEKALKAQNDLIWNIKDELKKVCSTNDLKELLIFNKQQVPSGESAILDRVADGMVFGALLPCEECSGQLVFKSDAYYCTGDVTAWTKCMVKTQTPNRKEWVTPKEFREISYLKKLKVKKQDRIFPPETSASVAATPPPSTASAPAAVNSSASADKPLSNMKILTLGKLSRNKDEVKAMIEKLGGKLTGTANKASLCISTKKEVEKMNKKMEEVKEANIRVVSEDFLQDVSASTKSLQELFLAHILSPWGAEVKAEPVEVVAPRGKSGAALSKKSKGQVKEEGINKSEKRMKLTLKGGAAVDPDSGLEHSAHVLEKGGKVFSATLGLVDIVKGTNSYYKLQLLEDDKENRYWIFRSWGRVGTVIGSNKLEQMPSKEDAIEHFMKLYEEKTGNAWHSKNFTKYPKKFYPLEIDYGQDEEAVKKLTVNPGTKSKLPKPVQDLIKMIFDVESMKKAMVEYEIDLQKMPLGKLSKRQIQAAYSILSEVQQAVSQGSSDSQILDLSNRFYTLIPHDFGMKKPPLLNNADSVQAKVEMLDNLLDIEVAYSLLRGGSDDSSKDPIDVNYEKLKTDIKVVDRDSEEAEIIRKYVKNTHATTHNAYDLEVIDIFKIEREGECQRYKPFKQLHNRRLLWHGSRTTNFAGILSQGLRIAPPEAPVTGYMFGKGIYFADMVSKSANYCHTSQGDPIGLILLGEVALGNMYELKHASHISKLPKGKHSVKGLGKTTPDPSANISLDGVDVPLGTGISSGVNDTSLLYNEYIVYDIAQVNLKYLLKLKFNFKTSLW
Poly [ADP-ribose] polymerase 2, sequence (Q9UGN5 whole entry): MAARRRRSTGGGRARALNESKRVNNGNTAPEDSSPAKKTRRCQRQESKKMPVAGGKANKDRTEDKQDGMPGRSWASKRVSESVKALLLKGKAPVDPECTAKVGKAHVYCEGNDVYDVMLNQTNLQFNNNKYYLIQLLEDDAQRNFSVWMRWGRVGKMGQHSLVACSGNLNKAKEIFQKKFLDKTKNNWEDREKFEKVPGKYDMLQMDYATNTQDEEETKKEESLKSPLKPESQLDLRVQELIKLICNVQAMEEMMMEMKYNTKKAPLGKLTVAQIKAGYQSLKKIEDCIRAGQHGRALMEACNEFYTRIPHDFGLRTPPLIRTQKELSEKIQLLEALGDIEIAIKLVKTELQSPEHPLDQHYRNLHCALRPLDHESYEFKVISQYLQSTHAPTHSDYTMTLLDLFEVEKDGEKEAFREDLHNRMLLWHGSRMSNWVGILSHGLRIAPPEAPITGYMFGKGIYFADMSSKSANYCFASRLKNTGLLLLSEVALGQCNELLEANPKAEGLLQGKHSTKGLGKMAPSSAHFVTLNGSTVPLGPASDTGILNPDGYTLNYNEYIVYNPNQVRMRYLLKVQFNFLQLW

Compound: Cc1cc(I)cc2c(=O)[nH]c(CSc3ccc(C(=O)O)cc3)nc12
IC50 [1]: 800 nM

Compound: Cc1cc(Br)cc2c(=O)[nH]c(CSc3ccc(C(=O)O)cc3)nc12
IC50 [1]: 1900 nM

Compound: CC#Cc1cc(C)c2nc(CSc3ncccn3)[nH]c(=O)c2c1
IC50 [3]: 3300 nM

Compound: Cc1cccc2c(=O)[nH]c(CSc3ncccn3)nc12
IC50 [4]: 800 nM
IC50 [5]: 200 nM

Continued by falling IC50 [1], values first:

IC50 [1]: 2700 nM
Compound: Cc1cc(I)cc2c(=O)[nH]c(CSc3ncccn3)nc12

IC50 [4]: 2000 nM
IC50 [1]: 800 nM
IC50 [2]: 2500 nM
Compound: Cc1cc(Br)cc2c(=O)[nH]c(CSc3ncccn3)nc12

IC50 [1]: 500 nM
IC50 [2]: 100 nM
Compound: Cc1cc(C)c2nc(CSc3ncccn3)[nH]c(=O)c2c1
